Tests used:
L1210 [1] = assay: The compound was tested for inhibition of thymidine kinase using […] at concentration 200 uM in L1210 cells; format: cell-based
Summary of the method: (§1)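 Enzyme: L1210 ascites cell sonicate (50 mM Tris-HCl pH 7.8, 150 mM KCl), 100000g supernatant precipitated at 30% ammonium sulfate saturation. Reaction mix: 5 µM [3H]TdR, 2 mM ATP, 1 mM MgCl2, 10% Me2SO, 45 mM Tris pH 7.8, compound added in Me2SO. Run 10 min at 37 °C, stopped by boiling. [3H]TMP captured on PEI-cellulose, eluted with HCl, counted. % inhibition given as mean ± SE of n determinations.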

[2] = Thymidine kinase activity was measured by nonradiochemical assay method + TdR (percentage of the control rate measured in the presence of 5 uM Tdr)
Summary of the method: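 Conditions match the radiochemical assay, but with 5 µM unlabeled TdR: 10 min at 37 °C, stopped by 20-fold dilution in ice-cold water. Nucleotides separated from nucleosides, freeze-dried, dephosphorylated overnight with alkaline phosphatase, then quantified as nucleosides by C18 HPLC (A254/A280). Expressed as % of the control rate with 5 µM TdR, mean of ≥2 experiments.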

L1210 [3] = assay: The compound was tested for inhibition of thymidine kinase using […] at concentration 50 uM in L1210 cells; format: cell-based; summary of the method: as §1
[4] = Thymidine kinase activity was measured by radio chemical assay method
Summary of the method: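 Same L1210 ammonium sulfate enzyme fraction and mix: 5 µM [3H]TdR, 2 mM ATP, 1 mM MgCl2, 10% Me2SO, 45 mM Tris-HCl pH 7.8, 37 °C. Stopped by boiling. [3H]TMP bound to PEI-cellulose squares and counted. Run in parallel with the HPLC assay. Activity given as % of the control rate, mean of at least two experiments.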

[5] = Thymidine kinase activity was measured by nonradiochemical assay method - TdR (percentage of the control rate measured in the presence of 5 µM TdR)
L1210 [6] = assay: The compound was tested for inhibition of thymidine kinase using […] at concentration 125 uM in L1210 cells; format: cell-based; summary of the method: as §1
L1210 [7] = assay: The compound was tested for inhibition of thymidine kinase using […] at concentration 250 uM in L1210 cells; format: cell-based; summary of the method: as §1

Activity [2]	Activity [4]	Activity [5]	Structure (SMILES)	inhibition (L1210 [1])	inhibition (L1210 [3])	inhibition (L1210 [6])	inhibition (L1210 [7])
			Cc1cn([C@H]2C[C@H](O)[C@@H](COCCOc3ccc(OCc4ccccc4)cc3)O2)c(=O)[nH]c1=O	14%			
27	26	0	Cc1cn([C@H]2C[C@H](O)[C@@H](CN)O2)c(=O)[nH]c1=O		76%		
			Cc1cn(C2CC(O)C(CNC(=O)COc3ccc(OCc4ccc([N+](=O)[O-])cc4)cc3)O2)c(=O)[nH]c1=O (stereo not given)			1%	
152	65	118	Cc1cn([C@H]2C[C@H](O)[C@@H](COC(=O)COc3ccc(OCc4ccccc4)cc3)O2)c(=O)[nH]c1=O				33%
			Cc1cn(C2CC(O)C(CNC(=O)COc3ccc(OCc4ccccc4)cc3)O2)c(=O)[nH]c1=O (stereo not given)			0%	
144	62	110	Cc1cn([C@H]2C[C@H](O)[C@@H](COC(=O)COc3ccc(OCc4ccc([N+](=O)[O-])cc4)cc3)O2)c(=O)[nH]c1=O	35%			
